Data: ChEMBL document CHEMBL5576140, “Computational Design of Pore-Forming Peptides with Potent Antimicrobial and Anticancer Activities” (J Med Chem, 2024)
Activity calls are given as the source filed them. No cut-off for these calls is given here.

Legend:
[1] = system: MCF7; assay: pH-dependent anticancer activity against human MCF7 cells in PBS medium at 10 uM incubated for 1 hr; type: functional, cell-based
Outline: (§1)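 Cells cultured in RPMI, DMEM or PBS, each adjusted to pH 8, 7 or 6, plus one unadjusted (~7.6). Peptide at 10 μM for only 1 h, to limit pH drift from CO₂-bicarbonate buffering. Cell viability read. Controls were melittin, ampicillin and PBS. Two independent repetitions; effects analysed by ANOVA.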

[2] = Anti-cancer activity against human MEC-1 cells incubated for 24 hrs by WST assay; type: functional, cell-based; settings: MEC1, 24 h
[3] = system: SUD4; assay: Anti-cancer activity against human SU-DHL-4 cells incubated for 24 hrs by WST assay; type: functional, cell-based; settings: SU-DHL-4, 24 h
[4] = system: T-cell line; assay: Cytotoxicity against human T-lymphocytes assessed as deleterious effect upto 50 uM by flow cytometry; type: toxicity, cell-based
Outline: (§2)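 Whole blood from a healthy donor treated with peptides up to 50 μM; effect on B and T lymphocytes, granulocytes and monocytes assessed.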

[5] = Stability in simulated pore POPC lipid bilayer membrane; type: physicochemical
Outline: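 Coarse-grained MD with the "scaled" Martini force field, peptides in POPC membrane, 51 μs. Counts transmembrane peptides at 51 μs. Water beads within 2 nm vertically of membrane centre and peptide–peptide interaction energy averaged over 48–51 μs. Contacts (salt bridge or stacking) scored below 0.8 nm and called stable if present ≥50% of the time.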

[6] = system: B cell; assay: Cytotoxicity against human B-lymphocytes assessed as deleterious effect upto 50 uM by flow cytometry; type: toxicity, cell-based; outline: as §2
[7] = system: Klebsiella pneumoniae; assay: Induction of outer membrane permeabilization in Klebsiella pneumoniae ATCC 13883 measured for 20 mins by NPN uptake assay; type: functional, organism-based
Outline: (§3)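 Outer-membrane permeabilization of Gram-negative bacteria read as rise in fluorescence of the lipophilic dye NPN, which enters only when outer-membrane integrity is compromised. Peptides applied at their MIC against the respective strain; polymyxin B and levofloxacin as reference antibiotics. Triplicates.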

[8] = system: MCF7; assay: Induction of apoptosis in human MCF7 cells in DMEM medium at pH 6 assessed as increase in cleaved PARP level at 10 uM; type: functional, cell-based
Outline: (§4)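 MCF-7 cells treated with peptides at pH 6; apoptosis detected by immunoblotting for cleaved PARP and cleaved caspase-3.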

[9] = system: Monocyte; assay: Cytotoxicity against human monocytes assessed as deleterious effect upto 50 uM by flow cytometry; type: toxicity, cell-based; outline: as §2
[10] = system: Enterococcus faecium; assay: Depolarization of cytoplasmic membrane in Enterococcus faecium ATCC 700221 at MIC measured for 45 mins by DiSC3-(5) dye based assay; type: functional, organism-based
Outline: (§5)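 Bacteria loaded with membrane-potential dye DiSC3-(5), then treated with peptide at its MIC for the respective strain; depolarization read as rise in dye fluorescence; polymyxin B and levofloxacin as reference antibiotics.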

[11] = system: HCT-116; assay: pH-dependent anticancer activity against human HCT-116 cells in RPMI medium at 10 uM incubated for 1 hr; type: functional, cell-based; outline: as §1
[12] = system: Klebsiella pneumoniae; assay: Depolarization of cytoplasmic membrane in Klebsiella pneumoniae ATCC 13883 at MIC measured for 45 mins by DiSC3-(5) dye based assay; type: functional, organism-based; outline: as §5
[13] = system: HL-60; assay: pH-dependent anticancer activity against human HL-60 cells in PBS medium at 10 uM incubated for 1 hr; type: functional, cell-based; outline: as §1
[14] = system: HL-60; assay: pH-dependent anticancer activity against human HL-60 cells in RPMI medium at 10 uM incubated for 1 hr; type: functional, cell-based; outline: as §1
[15] = system: HCT-116; assay: pH-dependent anticancer activity against human HCT-116 cells in DMEM medium at 10 uM incubated for 1 hr; type: functional, cell-based; outline: as §1
[16] = Toxicity in neutropenic CD-1 mouse deep thigh infection model infected with Acinetobacter baumannii ATCC 19606 assessed as body weight change at 1.33 mg/kg, ip measured after 4 days; type: organism-based; settings: in vivo, 96 h, time 4 day
Outline: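 Neutropenic mice infected intramuscularly in the right thigh with 10⁶ cells per mL of A. baumannii ATCC 19606. […] Body weight monitored for toxicity. Euthanasia 4 days post-infection (day 8). n = 6 per group, from three inocula.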

[17] = Cytotoxicity against human granulocytes assessed as deleterious effect upto 50 uM by flow cytometry; type: toxicity, cell-based; settings: granulocyte; outline: as §2
[18] = system: K562; assay: pH-dependent anticancer activity against human K562 cells in RPMI medium at 10 uM incubated for 1 hr; type: functional, cell-based; outline: as §1
[19] = system: K562; assay: pH-dependent anticancer activity against human K562 cells in DMEM medium at 10 uM incubated for 1 hr; type: functional, cell-based; outline: as §1
[20] = system: Pseudomonas aeruginosa; assay: Induction of outer membrane permeabilization in Pseudomonas aeruginosa PAO1 measured for 20 mins by NPN uptake assay; type: functional, organism-based; outline: as §3
[21] = system: HL-60; assay: Anti-cancer activity against human HL-60 cells at 10 uM incubated for 30 mins; type: functional, cell-based
[22] = system: HL-60; assay: pH-dependent anticancer activity against human HL-60 cells in DMEM medium at 10 uM incubated for 1 hr; type: functional, cell-based; outline: as §1
[23] = system: Escherichia coli; assay: Depolarization of cytoplasmic membrane in Escherichia coli ATCC 11775 at MIC measured for 45 mins by DiSC3-(5) dye based assay; type: functional, organism-based; outline: as §5
[24] = system: Acinetobacter baumannii; assay: Induction of outer membrane permeabilization in Acinetobacter baumannii ATCC 19606 measured for 20 mins by NPN uptake assay; type: functional, organism-based
[25] = system: Pseudomonas aeruginosa; assay: Depolarization of cytoplasmic membrane in Pseudomonas aeruginosa PAO1 at MIC measured for 45 mins by DiSC3-(5) dye based assay; type: functional, organism-based; outline: as §5
[26] = Toxicity against reconstructed human skin model assessed as tissue viability at 50 uM incubated for 1 hr followed by compound washout measured after 42 hrs by MTT assay; type: tissue-based, Skin of body; settings: read-out: Activity
Outline: (§6)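 Reconstructed human epidermis with stratum corneum, per OECD TG 439 skin irritation guideline. Tissues exposed 1 h to peptide at 50 μM, then 42 h post-treatment incubation. Viability read by MTT. Controls were SDS and melittin.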

[27] = system: MCF7; assay: pH-dependent anticancer activity against human MCF7 cells in RPMI medium at 10 uM incubated for 1 hr; type: functional, cell-based; outline: as §1
[28] = system: K562; assay: pH-dependent anticancer activity against human K562 cells in PBS medium at 10 uM incubated for 1 hr; type: functional, cell-based; outline: as §1
[29] = system: Staphylococcus aureus; assay: Depolarization of cytoplasmic membrane in Staphylococcus aureus ATCC 12600 at MIC measured for 45 mins by DiSC3-(5) dye based assay; type: functional, organism-based; outline: as §5
[30] = system: MOLM-13; assay: Anti-cancer activity against human MOLM-13 cells incubated for 24 hrs by WST assay; type: functional, cell-based; settings: MOLM-13, 24 h
[31] = system: Acinetobacter baumannii; assay: Anti-infective activity against Acinetobacter baumannii ATCC 19606 infected in neutropenic CD-1 mouse deep thigh infection model assessed as reduction in bacterial load at 1.33 mg/kg, ip measured after 4 days; type: functional, organism-based; settings: time 4.0 day
Outline: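 Neutropenic mice infected intramuscularly in right thigh with 10⁶ cells per mL A. baumannii ATCC 19606; single intraperitoneal peptide dose at 10× MIC; bacterial load determined 4 days after treatment (euthanized day 8); n = 6 per group from three inocula; one-way ANOVA with Dunnett's test versus untreated.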

[32] = Anti-cancer activity against human NHDF cells incubated for 72 hrs by Cell Titer Glo assay; type: toxicity, cell-based
[33] = system: Acinetobacter baumannii; assay: Depolarization of cytoplasmic membrane in Acinetobacter baumannii ATCC 19606 at MIC measured for 45 mins by DiSC3-(5) dye based assay; type: functional, organism-based; outline: as §5
[34] = system: HCT-116; assay: pH-dependent anticancer activity against human HCT-116 cells in PBS medium at 10 uM incubated for 1 hr; type: functional, cell-based; outline: as §1
[35] = Toxicity against reconstructed human skin model assessed as irritation at 50 uM incubated for 1 hr followed by compound washout measured after 42 hrs by MTT assay; type: tissue-based, Skin of body; outline: as §6
[36] = system: MCF7; assay: Induction of apoptosis in human MCF7 cells in DMEM medium at pH 6 assessed as increase in cleaved capase-3 level at 10 uM; type: functional, cell-based; outline: as §4
[37] = system: Staphylococcus carnosus; assay: Antimicrobial activity against Staphylococcus carnosus CCM 4838T incubated for 24 hrs by broth microdilution assay; type: functional
[38] = system: MCF7; assay: pH-dependent anticancer activity against human MCF7 cells in DMEM medium at 10 uM incubated for 1 hr; type: functional, cell-based; outline: as §1
[39] = system: Escherichia coli; assay: Induction of outer membrane permeabilization in Escherichia coli ATCC 11775 measured for 20 mins by NPN uptake assay; type: functional, organism-based

Substance: H-HHHHLKKILKKLFQFINQLDNQLQDIHHHH-OH
- Activity [1]: Active
- IC50 [2]: 1000 nM
- IC50 [3]: 1000 nM
- Activity [4]: Non-Toxic
- Stability [5]: Stable
- Activity [6]: Non-Toxic
- Activity [7]: Active
- Activity [8]: Active
- Activity [9]: Non-Toxic
- Activity [10]: Active
- Activity [11]: Active
- Activity [12]: Active
- Activity [13]: Active
- Activity [14]: Active
- Activity [15]: Active
- Activity [16]: Non-Toxic
- Activity [17]: Non-Toxic
- Activity [18]: Active
- Activity [19]: Active
- Activity [20]: Active
- Activity [21]: Active
- Activity [22]: Active
- Activity [23]: Active
- Activity [24]: inactive
- Activity [25]: Active
- viability at 1 h, 50 µM [26]: 100%
- Activity [27]: Active
- Activity [28]: Active
- Activity [29]: Active
- IC50 [30]: 1000 nM
- Activity [31]: inactive
- IC50 at 72 h [32]: > 200000 nM
- Activity [33]: Active
- Activity [34]: Active
- Activity [35]: Non-Toxic
- Activity [36]: Active
- MIC [37]: > 50 µM
- Activity [38]: Active
- Activity [39]: Active
